According to ChEMBL document CHEMBL3045839, “Curcumin, a known phenolic from Curcuma longa, attenuates the virulence of Pseudomonas aeruginosa PAO1 in whole plant and animal pathogenicity models” (2008):
In brackets after ≈: the same amount, converted by molar mass. Activity calls are given as the source filed them. The calls are words filed in the database; no cut-off is given here.

Tests used:
Pseudomonas aeruginosa [1] = experiment: Inhibition of biofilm formation of Pseudomonas aeruginosa PAO1 at 1.5 to 3 ug/mL by crystal violet staining method; type: functional, organism-based
Summary of the method: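 Static biofilm in polypropylene tubes with LB containing curcumin 1.5–3.0 µg/mL from the start of incubation; ethanol equalized across tubes. Crystal violet staining, ethanol solubilization, OD read. Three replicates.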

Pseudomonas aeruginosa [2] = experiment: Inhibition of biofilm formation of Pseudomonas aeruginosa PAO1 at 2 to 3 ug/mL by confocal scanning laser microscopy; type: functional, organism-based
Summary of the method: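 PAO1 grown on two-well Permanox slides with curcumin 2–3 µg/mL. Stained with a LIVE/DEAD BacLight kit (SYTO 9/propidium iodide) 48 h postinoculation and imaged by confocal laser scanning microscopy with a 10× objective. Repeated twice, three replicates each.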

Pseudomonas aeruginosa [3] = experiment: Down regulation of phzD expression in Pseudomonas aeruginosa PAO1 at 3 ug/mL by microarray gene expression analysis; type: functional, organism-based
Summary of the method: (§1)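 PAO1 grown in triplicate in LB with curcumin 3 µg/mL, starting at OD600 ~0.02, at 37 °C and 200 rpm for 10 h (~2 OD600). RNA was isolated from 5 mL of culture, and 10 µg was amplified for microarray expression analysis.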

Pseudomonas aeruginosa [4] = experiment: Down regulation of QS system in Pseudomonas aeruginosa PAO1 assessed as reduction in C4-HSL production at 1 ug/mL by HPLC; type: functional; parameters: scale not given: the % may be the effect or the level left
Pseudomonas aeruginosa [5] = experiment: Antimicrobial activity against Pseudomonas aeruginosa PAO1 infected in Arabidopsis thaliana Col-0 assessed as protection against infection of roots at 3 ug/mL measured 7 days post dose; type: functional, organism-based
Summary of the method: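 In vitro root pathogenicity: ten-day-old Col-0 plants (n = 20 per treatment) in 2 mL liquid MS medium were inoculated with PAO1 at OD600 0.02–0.04 (~2.8 × 10^8 cells/mL), with curcumin 3.0 µg/mL added together with the bacteria. A non-inoculated control was kept. Plant mortality was recorded 7 days after inoculation; triplicate experiments.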

Pseudomonas aeruginosa [6] = experiment: Antimicrobial activity against Pseudomonas aeruginosa PAO1 infected in Arabidopsis thaliana Col-0 assessed as inhibition of biofilm formation in roots at 3 ug/mL measured 7 days post dose; type: functional, organism-based
Summary of the method: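 Ten-day-old Col-0 plants in 2 mL liquid MS medium were inoculated with PAO1 (OD600 0.02–0.04) with curcumin 3.0 µg/mL added alongside the bacteria. Root-surface biofilm was imaged by confocal microscopy after BacLight live/dead staining.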

Pseudomonas aeruginosa [7] = experiment: Down regulation of lasI expression in Pseudomonas aeruginosa PAO1 at 3 ug/mL by microarray gene expression analysis; type: functional, organism-based; summary of the method: as §1
Pseudomonas aeruginosa [8] = experiment: Down regulation of QS system in Pseudomonas aeruginosa PAO1 assessed as reduction in total homoserine lactone production at 5 ug/mL by HPLC relative to untreated control; type: functional
Pseudomonas aeruginosa [9] = experiment: Effect on QS system related genes in Pseudomonas aeruginosa PAO1 at 3 ug/mL by microarray gene expression analysis; type: functional, organism-based; summary of the method: as §1
Pseudomonas aeruginosa [10] = experiment: Growth inhibition of Pseudomonas aeruginosa PAO1 planktonic forms at >5 ug/mL; type: functional, organism-based
Summary of the method: (§2)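 PAO1 grown in LB with curcumin 0.5–30.0 µg/mL from an initial OD600 of 0.02; compound predissolved in ethanol, final solvent ≤0.02% v/v. OD600 read every 5 h up to 25 h; colony counts taken. n = 6, standard error.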

Pseudomonas aeruginosa [11] = experiment: Down regulation of rhlA expression in Pseudomonas aeruginosa PAO1 at 3 ug/mL by microarray gene expression analysis; type: functional, organism-based; summary of the method: as §1
Pseudomonas aeruginosa [12] = experiment: Down regulation of QS system in Pseudomonas aeruginosa PAO1 assessed as reduction in 3-oxo-C12-HSL production at 1 ug/mL by HPLC; type: functional; parameters: scale not given: the % may be the effect or the level left
Pseudomonas aeruginosa [13] = experiment: Down regulation of virulence factor production in Pseudomonas aeruginosa PAO1 assessed as reduction in protease production at 1 to 5 ug/mL relative to untreated control; type: functional
Summary of the method: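 Culture grown with or without curcumin for 24 h at 37 °C in PTSB (5% peptone, 0.25% tryptic soy broth). Filtered supernatant was incubated with 0.8% azocasein in 50 mM K2HPO4, pH 7, for 3 h at 25 °C. The reaction was stopped with 1.5 M HCl, kept on ice 30 min and centrifuged. NaOH was added, OD440 read and normalised to cell density.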

Pseudomonas aeruginosa [14] = experiment: Down regulation of virulence factor production in Pseudomonas aeruginosa PAO1 assessed as reduction in elastase production at 1 to 5 ug/mL relative to untreated control; type: functional
Summary of the method: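 Culture grown with or without curcumin for 24 h at 37 °C in PTSB (5% peptone, 0.25% tryptic soy broth). Filtered supernatant was added to elastin-congo red in 10 mM Na2HPO4, pH 7, and shaken for 4 h at 37 °C. After centrifugation, OD495 was read and normalised to cell density.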

Pseudomonas aeruginosa [15] = experiment: Down regulation of virulence factor production in Pseudomonas aeruginosa PAO1 assessed as reduction in pyocyanin production at 1.5 to 3 ug/mL; type: functional; parameters: scale not given: the % may be the effect or the level left
Summary of the method: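 PAO1 grown in LB with or without curcumin (1.5–3 µg mL-1) and harvested. Pyocyanin was extracted and estimated by the Mahajan-Miklos method, then normalised against live cell numbers.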

Pseudomonas aeruginosa [16] = experiment: Antimicrobial activity against Pseudomonas aeruginosa PAO1 infected in Arabidopsis thaliana Col-0 assessed as change in bacterial count in presence of AHL/3-oxo-HSL; type: functional, organism-based
Summary of the method: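 Col-0 seedlings in liquid MS medium inoculated with PAO1 (OD600 0.02–0.04, ~2.8 × 10^8 cells/mL) plus curcumin 3.0 µg/mL, with or without exogenous AHL/3-oxo-HSL. Roots harvested after 7 days; bacteria enumerated as CFU per gram fresh weight. Triplicate experiments.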

Pseudomonas aeruginosa [17] = experiment: Growth inhibition of Pseudomonas aeruginosa PAO1 planktonic forms; type: functional; summary of the method: as §2

COc1cc(/C=C/C(=O)CC(=O)/C=C/c2ccc(O)c(OC)c2)ccc1O [CURCUMIN]
inhibition (Pseudomonas aeruginosa [1]): Active
inhibition (Pseudomonas aeruginosa [2]): Active
Activity (Pseudomonas aeruginosa [3]): Active
Activity (Pseudomonas aeruginosa [4]): >2%
inhibition (Pseudomonas aeruginosa [5]): Active
inhibition (Pseudomonas aeruginosa [6]): Active
Activity (Pseudomonas aeruginosa [7]): Active
fold change (FC) (Pseudomonas aeruginosa [8]): 3
Activity (Pseudomonas aeruginosa [9]): Active
growth inhibition (GI) (Pseudomonas aeruginosa [10]): inactive
Activity (Pseudomonas aeruginosa [11]): Active
Activity (Pseudomonas aeruginosa [12]): 25%
fold change (FC) (Pseudomonas aeruginosa [13]): 2
fold change (FC) (Pseudomonas aeruginosa [14]): 2
Activity (Pseudomonas aeruginosa [15]): 60%
Activity (Pseudomonas aeruginosa [16]): inactive
MIC (Pseudomonas aeruginosa [17]): 30 µg/mL (≈ 81.4 µM)
